Laboratory results published in ChEMBL document CHEMBL1141070, “Synthesis and biological activity of flurbiprofen analogues as selective inhibitors of beta-amyloid(1)(-)(42) secretion” (J Med Chem, 2005).

Columns and labels:
CYP2C9 = CYP2C9 (Homo sapiens, UniProt P11712); experiment: Interaction with human cytochrome P450 isoform 2C9 expressed in baculovirus-insect cells at 100 uM; format: ADME
Summary of the method: (§1)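 Microsomes from baculovirus-insect cells expressing human CYP1A2, 2C9, 2C19, 2D6 or 3A4. Compound serially diluted with an NADPH-regenerating mix (16.3 μM NADP+, 0.83 mM glucose-6-phosphate, 0.83 mM MgCl2, 0.4 U/mL G6PDH). Pre-warmed 10 min at 37 °C, then isoform-specific substrate added in 0.35 M potassium phosphate pH 7.4. Fluorometric read-out; IC50 by nonlinear regression.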

CYP3A4 = CYP3A4 (Homo sapiens, UniProt P08684); experiment: Interaction with human cytochrome P450 isoform 3A4 expressed in baculovirus-insect cells at 100 uM; format: ADME; summary of the method: as §1
CYP2C19 = CYP2C19 (Homo sapiens, UniProt P33261); experiment: Interaction with human cytochrome P450 isoform 2C19 expressed in baculovirus-insect cells at 100 uM; format: ADME; summary of the method: as §1
[1] = biological target: T1, Amyloid-beta precursor protein (Homo sapiens, UniProt P05067); conditions: at 100 µM
Target sequence in this assay (P05067 whole entry): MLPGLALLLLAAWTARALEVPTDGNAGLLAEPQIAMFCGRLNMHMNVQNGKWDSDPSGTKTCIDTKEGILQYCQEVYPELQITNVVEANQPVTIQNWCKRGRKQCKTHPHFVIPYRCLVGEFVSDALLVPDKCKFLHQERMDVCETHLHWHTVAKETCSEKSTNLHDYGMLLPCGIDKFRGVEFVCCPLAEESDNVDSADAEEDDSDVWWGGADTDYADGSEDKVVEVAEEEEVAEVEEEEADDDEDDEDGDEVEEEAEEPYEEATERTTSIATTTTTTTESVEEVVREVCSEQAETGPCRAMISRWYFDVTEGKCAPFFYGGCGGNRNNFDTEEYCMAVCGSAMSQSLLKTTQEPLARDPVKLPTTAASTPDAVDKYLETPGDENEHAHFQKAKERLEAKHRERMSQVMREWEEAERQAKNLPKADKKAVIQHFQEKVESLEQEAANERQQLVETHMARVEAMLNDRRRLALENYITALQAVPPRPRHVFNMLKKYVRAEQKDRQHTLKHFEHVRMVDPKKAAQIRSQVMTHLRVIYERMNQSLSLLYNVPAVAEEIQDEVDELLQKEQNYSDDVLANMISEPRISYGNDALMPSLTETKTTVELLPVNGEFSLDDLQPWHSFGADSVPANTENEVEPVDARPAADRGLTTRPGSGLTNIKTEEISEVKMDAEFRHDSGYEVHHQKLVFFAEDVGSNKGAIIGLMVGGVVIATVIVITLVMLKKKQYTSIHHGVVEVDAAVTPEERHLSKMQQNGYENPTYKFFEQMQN

[2] = Concentration ratio in cerebrospinal fluid and plasma; conditions: rat
[3] = In vivo steady state metabolic clearance of the compound; conditions: rat
Cytochrome P450 2C9 = Cytochrome P450 2C9 (Homo sapiens, UniProt P11712); experiment: Interaction with human cytochrome P450 isoform 2C9 expressed in baculovirus-insect cells; format: ADME; summary of the method: as §1
Cytochrome P450 3A4 = Cytochrome P450 3A4 (Homo sapiens, UniProt P08684); experiment: Interaction with human cytochrome P450 isoform 3A4 expressed in baculovirus-insect cells; format: ADME
Summary of the method: (§2)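 Supersome microsomes from baculovirus-insect cells expressing human CYP1A2, 2C9, 2C19, 2D6 or 3A4 were used with isoform-specific fluorogenic substrates. Compounds were serially diluted with an NADP⁺/glucose-6-phosphate regenerating system in 0.35 M potassium phosphate, pH 7.4. Plates were prewarmed 10 min at 37 °C, reactions stopped with acetonitrile/Tris, and fluorescence read. IC50 was obtained by nonlinear regression.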

Cytochrome P450 2C19 = Cytochrome P450 2C19 (Homo sapiens, UniProt P33261); experiment: Interaction with human cytochrome P450 isoform 2C19 expressed in baculovirus-insect cells; format: ADME; summary of the method: as §1
[4] = biological target: T1, Amyloid-beta precursor protein; experiment: Inhibitory concentration against beta-amyloid-42 (Abeta42) secretion was evaluated in human neuroglioma cells (H4-APP695NL); format: functional, cell-based
Summary of the method: (§3)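 H4-APP695NL human neuroglioma cells (APP695 Swedish K595N/M596L) seeded at 2 × 10^5/well and grown 24 h to confluence. Increasing compound concentrations added overnight; DMSO 1% as vehicle. Supernatant Aβ42 or Aβ40 measured by electrochemiluminescence immunoassay: biotinylated 4G8 plus C-terminus-specific rabbit antibodies, captured on streptavidin beads.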
Target sequence in this assay (P05067 18-770 limits assumed): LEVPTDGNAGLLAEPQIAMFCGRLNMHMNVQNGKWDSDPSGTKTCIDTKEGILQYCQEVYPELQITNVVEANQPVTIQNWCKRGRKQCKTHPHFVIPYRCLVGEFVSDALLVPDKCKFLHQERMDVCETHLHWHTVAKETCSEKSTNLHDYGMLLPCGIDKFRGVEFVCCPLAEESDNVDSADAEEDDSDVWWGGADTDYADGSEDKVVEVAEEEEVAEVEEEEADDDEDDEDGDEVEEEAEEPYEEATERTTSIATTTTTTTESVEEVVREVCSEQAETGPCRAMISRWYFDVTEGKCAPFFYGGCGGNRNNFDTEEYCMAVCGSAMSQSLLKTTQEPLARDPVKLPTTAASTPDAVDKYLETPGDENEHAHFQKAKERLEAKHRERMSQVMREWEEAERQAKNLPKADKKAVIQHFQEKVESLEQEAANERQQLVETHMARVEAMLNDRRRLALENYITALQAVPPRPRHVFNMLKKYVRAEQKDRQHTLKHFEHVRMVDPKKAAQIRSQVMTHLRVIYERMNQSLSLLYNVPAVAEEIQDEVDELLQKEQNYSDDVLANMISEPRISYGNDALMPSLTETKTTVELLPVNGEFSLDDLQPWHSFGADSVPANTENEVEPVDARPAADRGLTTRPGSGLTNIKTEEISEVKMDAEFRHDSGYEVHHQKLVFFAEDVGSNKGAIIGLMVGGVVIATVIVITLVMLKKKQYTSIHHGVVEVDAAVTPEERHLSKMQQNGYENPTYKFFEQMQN

[5] = Intestinal drug absorption was estimated in vitro using human colon adenocarcinoma (Caco-2) cell monolayers; format: ADME
Summary of the method: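 Caco-2 monolayers on polycarbonate Transwell inserts, 2 h at 37 °C. Apical and basolateral solutions analysed by LC-MS/MS (SRM). Papp = Cb·Vb/(C0·A·t).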

[6] = biological target: T1, Amyloid-beta precursor protein; experiment: (§4) Concentration required to inhibit A beta 40 peptide 100 uM
Target sequence in this assay (P05067 whole entry): as the sequence (P05067 whole entry) above

[7] = biological target: T2, Prostaglandin G/H synthase 1 (Rattus norvegicus) (UniProt Q63921); experiment: Percent inhibition against cyclooxygenase-1 at 100 uM in rat blood
T2 sequence (whole entry): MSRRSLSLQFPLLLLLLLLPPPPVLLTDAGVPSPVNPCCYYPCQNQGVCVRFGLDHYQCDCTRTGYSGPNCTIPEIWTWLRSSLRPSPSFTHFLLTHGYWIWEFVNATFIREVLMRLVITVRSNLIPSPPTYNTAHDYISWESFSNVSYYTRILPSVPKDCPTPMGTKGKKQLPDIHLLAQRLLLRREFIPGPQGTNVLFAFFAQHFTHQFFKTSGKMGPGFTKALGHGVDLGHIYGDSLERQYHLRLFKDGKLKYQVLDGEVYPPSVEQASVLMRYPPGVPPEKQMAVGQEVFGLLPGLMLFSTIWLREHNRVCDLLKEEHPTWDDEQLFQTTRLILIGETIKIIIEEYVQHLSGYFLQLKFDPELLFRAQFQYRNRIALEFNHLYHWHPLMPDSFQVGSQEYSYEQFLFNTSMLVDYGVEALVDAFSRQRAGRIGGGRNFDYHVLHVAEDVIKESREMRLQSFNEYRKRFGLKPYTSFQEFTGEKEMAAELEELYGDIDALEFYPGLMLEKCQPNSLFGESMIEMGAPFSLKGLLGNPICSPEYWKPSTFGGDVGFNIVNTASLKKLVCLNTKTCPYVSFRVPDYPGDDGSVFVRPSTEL
Summary of the method: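 Fresh rat whole blood preincubated 1 h at 37 °C with compound (100 μM) or DMSO (0.3% final). Stimulated 30 min with A23187 calcium ionophore; plasma thromboxane B2 measured by radioimmunoassay.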

Cytochrome P450 2D6 = Cytochrome P450 2D6 (Homo sapiens, UniProt P10635); experiment: Interaction with human cytochrome P450 isoform 2D6 expressed in baculovirus-insect cells; format: ADME; summary of the method: as §2
[8] = biological target: T1, Amyloid-beta precursor protein; experiment: as §4; summary of the method: as §3; remark: listed apart in the source
Target sequence in this assay (P05067 whole entry): as the sequence (P05067 whole entry) above

[9] = Concentration ratio in cerebrospinal fluid and plasma; below lower limit of quantitation; conditions: rat
CYP1A2 = biological target: T3, CYP1A2 (Homo sapiens, UniProt P05177); experiment: Interaction with human cytochrome P450 isoform 1A2 expressed in baculovirus-insect cells at 100 uM; format: ADME; summary of the method: as §1
T3 sequence (P05177 whole entry): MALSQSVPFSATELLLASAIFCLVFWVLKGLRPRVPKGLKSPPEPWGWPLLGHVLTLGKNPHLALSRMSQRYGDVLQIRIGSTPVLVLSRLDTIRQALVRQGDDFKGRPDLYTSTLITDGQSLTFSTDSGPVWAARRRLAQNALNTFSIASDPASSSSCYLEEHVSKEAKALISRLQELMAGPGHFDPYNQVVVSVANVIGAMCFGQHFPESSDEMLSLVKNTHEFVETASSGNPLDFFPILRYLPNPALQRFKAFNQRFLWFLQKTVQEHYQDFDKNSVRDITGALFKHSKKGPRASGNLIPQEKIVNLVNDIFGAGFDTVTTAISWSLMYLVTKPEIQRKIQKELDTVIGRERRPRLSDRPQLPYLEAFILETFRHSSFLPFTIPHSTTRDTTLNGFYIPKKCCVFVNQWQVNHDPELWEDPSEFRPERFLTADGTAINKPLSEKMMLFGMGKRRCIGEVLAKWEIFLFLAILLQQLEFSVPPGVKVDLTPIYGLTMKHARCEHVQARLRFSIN

CYP2D6 = CYP2D6 (Homo sapiens, UniProt P10635); experiment: Interaction with human cytochrome P450 isoform 2D6 expressed in baculovirus-insect cells at 100 uM; format: ADME; summary of the method: as §1
Sequence of CYP2D6 (P10635 whole entry, canonical isoform): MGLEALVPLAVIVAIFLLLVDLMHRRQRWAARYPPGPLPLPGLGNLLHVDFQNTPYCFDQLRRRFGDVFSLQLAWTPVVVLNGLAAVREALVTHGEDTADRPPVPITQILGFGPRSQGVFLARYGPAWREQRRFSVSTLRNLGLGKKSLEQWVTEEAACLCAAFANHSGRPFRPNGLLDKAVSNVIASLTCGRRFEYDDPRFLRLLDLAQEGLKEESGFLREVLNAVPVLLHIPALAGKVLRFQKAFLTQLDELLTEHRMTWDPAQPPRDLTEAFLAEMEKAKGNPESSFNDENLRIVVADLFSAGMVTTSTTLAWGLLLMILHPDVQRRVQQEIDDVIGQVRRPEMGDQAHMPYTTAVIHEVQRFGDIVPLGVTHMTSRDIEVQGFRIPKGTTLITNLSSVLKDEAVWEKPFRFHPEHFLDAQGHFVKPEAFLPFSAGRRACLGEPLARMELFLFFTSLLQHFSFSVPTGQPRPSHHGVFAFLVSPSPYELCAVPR

Sequence of CYP2C19 (P33261 whole entry, canonical isoform): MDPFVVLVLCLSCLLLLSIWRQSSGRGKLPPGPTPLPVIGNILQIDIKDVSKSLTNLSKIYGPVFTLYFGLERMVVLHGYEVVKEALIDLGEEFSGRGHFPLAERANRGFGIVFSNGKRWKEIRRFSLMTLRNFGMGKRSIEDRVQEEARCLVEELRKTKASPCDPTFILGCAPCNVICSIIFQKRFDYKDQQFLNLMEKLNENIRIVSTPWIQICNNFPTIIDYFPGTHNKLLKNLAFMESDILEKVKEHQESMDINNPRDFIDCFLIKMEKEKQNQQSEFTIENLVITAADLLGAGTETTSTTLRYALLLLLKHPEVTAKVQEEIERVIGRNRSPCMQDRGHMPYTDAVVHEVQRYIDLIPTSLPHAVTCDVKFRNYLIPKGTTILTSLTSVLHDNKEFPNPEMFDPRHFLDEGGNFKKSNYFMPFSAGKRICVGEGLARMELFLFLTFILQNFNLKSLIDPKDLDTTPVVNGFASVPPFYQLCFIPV
Sequence of Cytochrome P450 2C19 (P33261 whole entry, canonical isoform): as above
Sequence of Cytochrome P450 2C9 (P11712 whole entry, canonical isoform): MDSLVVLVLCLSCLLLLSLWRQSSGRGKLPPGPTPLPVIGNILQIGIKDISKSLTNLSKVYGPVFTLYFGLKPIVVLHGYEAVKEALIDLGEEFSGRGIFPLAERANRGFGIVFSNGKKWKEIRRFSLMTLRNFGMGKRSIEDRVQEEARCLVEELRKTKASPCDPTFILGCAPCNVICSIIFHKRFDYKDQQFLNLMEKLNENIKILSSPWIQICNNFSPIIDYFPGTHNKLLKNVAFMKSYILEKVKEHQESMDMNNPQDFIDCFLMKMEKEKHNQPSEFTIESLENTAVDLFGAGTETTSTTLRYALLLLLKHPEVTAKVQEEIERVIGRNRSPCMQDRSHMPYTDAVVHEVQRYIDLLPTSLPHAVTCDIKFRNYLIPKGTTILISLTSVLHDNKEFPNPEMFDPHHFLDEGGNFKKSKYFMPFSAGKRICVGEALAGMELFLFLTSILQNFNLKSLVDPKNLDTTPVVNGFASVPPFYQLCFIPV
Sequence of Cytochrome P450 2D6 (P10635 whole entry, canonical isoform): as the sequence (P10635 whole entry, canonical isoform) above
Sequence of CYP2C9 (P11712 whole entry, canonical isoform): as the sequence (P11712 whole entry, canonical isoform) above
Sequence of CYP3A4 (P08684 whole entry, canonical isoform): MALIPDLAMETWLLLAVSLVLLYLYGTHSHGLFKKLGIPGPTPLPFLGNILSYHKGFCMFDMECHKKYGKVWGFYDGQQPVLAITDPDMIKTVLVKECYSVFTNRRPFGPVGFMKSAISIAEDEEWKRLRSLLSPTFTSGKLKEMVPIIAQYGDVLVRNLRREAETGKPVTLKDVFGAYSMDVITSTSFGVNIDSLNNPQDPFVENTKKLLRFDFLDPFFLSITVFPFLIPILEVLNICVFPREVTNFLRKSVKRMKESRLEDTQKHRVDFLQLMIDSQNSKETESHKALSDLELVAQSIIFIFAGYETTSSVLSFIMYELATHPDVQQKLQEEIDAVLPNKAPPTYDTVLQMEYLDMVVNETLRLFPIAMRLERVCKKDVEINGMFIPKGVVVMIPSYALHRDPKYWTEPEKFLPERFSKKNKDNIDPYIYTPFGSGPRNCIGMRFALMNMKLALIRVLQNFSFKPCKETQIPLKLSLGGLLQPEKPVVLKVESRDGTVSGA
Sequence of Cytochrome P450 3A4 (P08684 whole entry, canonical isoform): as above

Question: With CC(c1ccc(-c2ccc(C(F)(F)F)cc2)c(F)c1)c1noc(O)n1 (configuration not stated) as the compound, how does the inhibition at 100 µM (CYP2C9) read?
Answer: > 50%

Question: And the inhibition at 100 µM (CYP3A4)?
Answer: > 50%

Question: And the inhibition at 100 µM (CYP2C19)?
Answer: > 50%

Question: And the inhibition [1]?
Answer: 46%

Question: What about the Ratio [2] of the same compound?
Answer: 2.1%

Question: And the Clearance [3]?
Answer: 5.3 mL/h

Question: For O=C(O)C1(c2ccc(-c3ccc(-c4ccc(F)cc4)c(F)c3)c(F)c2)CC1, which IC50 (Cytochrome P450 2C9) is on record?
Answer: 7 µM

Question: And the IC50 (Cytochrome P450 3A4)?
Answer: 38 µM

Question: And the IC50 (Cytochrome P450 2C19)?
Answer: 46 µM

Question: And the IC50 [4]?
Answer: 57.9 µM

Question: And the Papp [5]?
Answer: < 1 ×10⁻⁶ cm/s

Question: And the inhibition [6]?
Answer: 32%

Question: And the inhibition [7]?
Answer: 18%

Question: What about the inhibition [1] of the same compound?
Answer: 75%

Question: And the Ratio [2]?
Answer: 1.8%

Question: What about the Clearance [3] of the same compound?
Answer: 8.1 mL/h

Question: For O=C(O)C1(c2ccc(-c3ccc(OC4CCOCC4)cc3)c(F)c2)CC1, which inhibition [1] is on record?
Answer: 28%

Question: And the Ratio [2]?
Answer: 1.1%

Question: And the Clearance [3]?
Answer: 70.5 mL/h

Question: With CC(C(=O)O)c1ccc(-c2ccc(C(F)(F)F)cc2)cc1C(F)(F)F (configuration not stated) as the compound, how does the inhibition [1] read?
Answer: 57%

Question: Which IC50 (Cytochrome P450 2C9) does the source give for O=C(O)C1(c2ccc(-c3ccc(-c4ccc(O)cc4)cc3)c(F)c2)CC1 here?
Answer: 89 µM

Question: What about the IC50 (Cytochrome P450 2D6) of the same compound?
Answer: 21.5 µM

Question: What about the IC50 (Cytochrome P450 2C19) of the same compound?
Answer: 35 µM

Question: And the IC50 [4]?
Answer: 31.6 µM

Question: What about the Papp [5] of the same compound?
Answer: > 5 ×10⁻⁶ cm/s

Question: What about the IC50 [8] of the same compound?
Answer: 409 µM

Question: And the inhibition [7]?
Answer: < 1%

Question: What about the inhibition [1] of the same compound?
Answer: 99%

Question: What does the source list for O=C(O)C1(c2ccc(-c3ccc(C4CCOCC4)cc3)c(F)c2)CC1?
Answer: inhibition [1]: 52%; Clearance [3]: 39 mL/h; Ratio [9]: Below LLOQ

Question: Which inhibition [1] does the source give for CC(C(=O)O)c1ccc(-c2ccc(Cl)cc2)c(F)c1 (configuration not stated) here?
Answer: 55%

Question: For COc1ccc(-c2ccc(C(C)C(=O)O)cc2F)cc1 (configuration not stated), which IC50 (Cytochrome P450 2C19) is on record?
Answer: 87 µM

Question: And the IC50 [4]?
Answer: 67 µM

Question: And the Papp [5]?
Answer: > 5 ×10⁻⁶ cm/s

Question: What about the inhibition [1] of the same compound?
Answer: 67%

Question: Which inhibition [1] does the source give for CC(C(=O)O)c1ccc(-c2ccccc2Cl)c(F)c1 (configuration not stated) here?
Answer: 13%

Question: For CC(C(=O)NO)c1ccc(-c2ccc(C(F)(F)F)cc2)c(F)c1 (configuration not stated), which inhibition [1] is on record?
Answer: 31%

Question: Which results are given for CC(C(=O)O)c1ccc(-c2ccc(Cl)c(Cl)c2)c(F)c1 (configuration not stated)?
Answer: IC50 [4]: 75 µM; Papp [5]: > 5 ×10⁻⁶ cm/s; inhibition [7]: 78%; inhibition at 100 µM (CYP2C19): > 50%; inhibition [1]: 87%

Question: Which results are given for CC(C(=O)O)c1ccc(-c2ccc3c(c2)OCO3)c(F)c1 (configuration not stated)?
Answer: IC50 [4]: 210 µM; inhibition [1]: 42%

Question: What does the source list for CC(C)(C(=O)O)c1ccc(-c2ccc(C(F)(F)F)cc2)c(F)c1?
Answer: IC50 [4]: 70.6 µM; inhibition [1]: 58%

Question: For CC1(C)CCC(c2ccc(-c3ccc(C4(C(=O)O)CC4)cc3F)cc2)CC1, which IC50 (Cytochrome P450 2C9) is on record?
Answer: 17 µM

Question: And the IC50 (Cytochrome P450 2D6)?
Answer: 5.3 µM

Question: And the IC50 (Cytochrome P450 3A4)?
Answer: 84 µM

Question: And the IC50 (Cytochrome P450 2C19)?
Answer: 13 µM

Question: And the IC50 [4]?
Answer: 46 µM

Question: What about the Papp [5] of the same compound?
Answer: < 1 ×10⁻⁶ cm/s

Question: What about the IC50 [8] of the same compound?
Answer: 101 µM

Question: What about the inhibition [7] of the same compound?
Answer: 17%

Question: What about the inhibition [1] of the same compound?
Answer: 75%

Question: And the Ratio [2]?
Answer: Below LLOQ

Question: What about the Clearance [3] of the same compound?
Answer: 145.8 mL/h

Question: For CC(C(=O)O)c1ccc(-c2ccc(C(F)(F)F)cc2)c(Cl)c1 (configuration not stated), which inhibition [6] is on record?
Answer: 40%

Question: What does the source list for CC(c1ccc(-c2ccc(C(F)(F)F)cc2)c(F)c1)c1nnn[nH]1 (configuration not stated)?
Answer: IC50 [4]: 114 µM; inhibition [7]: 9%; inhibition at 100 µM (CYP1A2): > 50%; inhibition at 100 µM (CYP2D6): > 50%; inhibition at 100 µM (CYP2C9): > 50%; inhibition at 100 µM (CYP3A4): > 50%; inhibition at 100 µM (CYP2C19): > 50%; inhibition [1]: 43%
